{"source": "ChEMBL document CHEMBL1143109", "about": "“Discovery of novel orally active ureido NPY Y5 receptor antagonists” (Bioorg Med Chem Lett, 2008)", "key": {"[1]": {"assay": "Inhibition of potassium channel at 10 uM", "how_it_was_run": "(§1)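 Counterscreen panel of 60 receptors, enzymes and ion channels; inhibition of binding measured at 10 µM.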"}, "[2]": {"target": "5-hydroxytryptamine receptor 2A (Homo sapiens) (UniProt P28223)", "sequence (P28223 whole entry)": "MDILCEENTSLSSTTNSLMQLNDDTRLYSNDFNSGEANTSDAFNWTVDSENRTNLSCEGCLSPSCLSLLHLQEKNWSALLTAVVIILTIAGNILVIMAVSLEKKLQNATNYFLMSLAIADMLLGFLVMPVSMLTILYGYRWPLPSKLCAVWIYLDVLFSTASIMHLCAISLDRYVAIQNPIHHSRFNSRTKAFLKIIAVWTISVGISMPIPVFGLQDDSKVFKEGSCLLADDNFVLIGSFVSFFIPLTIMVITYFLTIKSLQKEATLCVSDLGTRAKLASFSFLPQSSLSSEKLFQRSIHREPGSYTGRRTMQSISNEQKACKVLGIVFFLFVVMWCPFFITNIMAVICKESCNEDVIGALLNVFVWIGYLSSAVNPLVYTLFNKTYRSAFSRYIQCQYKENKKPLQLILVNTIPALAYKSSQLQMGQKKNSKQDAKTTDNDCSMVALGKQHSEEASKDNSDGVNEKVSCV", "assay": "Inhibition of 5HT2A receptor at 10 uM", "how_it_was_run": "as §1"}, "Rattus norvegicus [3]": {"test_system": "Rattus norvegicus", "assay": "Increase in lean body mass in Sprague-Dawley DIO rat at 10 mg/kg/day, po after 28 days", "type": "functional, organism-based", "how_it_was_run": "(§2)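 DIO rats weighing 700–800 g at start, n = 12/group, food and water ad libitum. Compound admixed into low fat diet for 28 days; delivered doses (1, 3 or 10 mg/kg/day) calculated from food consumption. Body composition by DEXA scanning, expressed as percent change from day 0 baseline; average plasma levels taken at the 10 mg/kg/day dose.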"}, "[4]": {"target": "5-hydroxytryptamine receptor 6 (Homo sapiens) (UniProt P50406)", "sequence (P50406 whole entry)": "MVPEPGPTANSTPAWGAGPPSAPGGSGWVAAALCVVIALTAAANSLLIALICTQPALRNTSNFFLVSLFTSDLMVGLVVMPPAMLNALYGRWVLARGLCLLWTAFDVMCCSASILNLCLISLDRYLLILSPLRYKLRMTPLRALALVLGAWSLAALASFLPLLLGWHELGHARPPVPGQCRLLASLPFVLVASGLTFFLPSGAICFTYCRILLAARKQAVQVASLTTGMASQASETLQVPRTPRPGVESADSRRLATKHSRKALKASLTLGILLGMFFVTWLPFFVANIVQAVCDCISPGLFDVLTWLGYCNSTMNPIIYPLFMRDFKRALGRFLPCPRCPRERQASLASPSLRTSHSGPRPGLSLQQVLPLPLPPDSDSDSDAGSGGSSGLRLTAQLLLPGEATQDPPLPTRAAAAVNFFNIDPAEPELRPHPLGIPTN", "assay": "Inhibition of 5HT6 receptor at 10 uM", "how_it_was_run": "as §1"}, "[5]": {"assay": "Half life in Beagle dog", "type": "ADME, organism-based, Canis lupus familiaris", "conditions": "in vivo"}, "Rattus norvegicus [6]": {"species_on_record": "Rattus norvegicus", "assay": "Antagonism of galanin-induced food intake in rat", "type": "functional, organism-based"}, "[7]": {"target": "Sodium-dependent serotonin transporter (Homo sapiens) (UniProt P31645)", "sequence (P31645 whole entry, looked up)": "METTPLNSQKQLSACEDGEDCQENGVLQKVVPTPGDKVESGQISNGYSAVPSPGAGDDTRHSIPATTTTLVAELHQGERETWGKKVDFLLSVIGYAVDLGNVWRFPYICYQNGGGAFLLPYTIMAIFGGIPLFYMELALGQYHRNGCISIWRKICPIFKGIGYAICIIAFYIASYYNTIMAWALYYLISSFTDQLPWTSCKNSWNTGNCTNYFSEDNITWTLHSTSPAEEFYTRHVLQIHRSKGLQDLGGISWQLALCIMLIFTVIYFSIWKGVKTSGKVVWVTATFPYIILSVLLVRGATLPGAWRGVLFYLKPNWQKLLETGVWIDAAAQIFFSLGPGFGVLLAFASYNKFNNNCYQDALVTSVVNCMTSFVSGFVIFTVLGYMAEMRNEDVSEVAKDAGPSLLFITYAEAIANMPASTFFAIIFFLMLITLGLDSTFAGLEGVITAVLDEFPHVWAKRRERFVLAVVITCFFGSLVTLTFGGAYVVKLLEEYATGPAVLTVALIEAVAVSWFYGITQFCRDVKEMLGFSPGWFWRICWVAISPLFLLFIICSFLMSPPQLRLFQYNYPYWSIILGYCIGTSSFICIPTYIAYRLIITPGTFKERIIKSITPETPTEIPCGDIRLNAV", "assay": "Inhibition of serotonin transporter at 10 uM", "how_it_was_run": "as §1"}, "[8]": {"assay": "Drug level in plasma of Sprague-Dawley DIO rat at 10 mg/kg/day, po after 28 days", "type": "ADME, organism-based", "design": "route oral", "how_it_was_run": "as §2"}, "[9]": {"assay": "Bioavailability in po dosed rat", "type": "ADME, organism-based", "conditions": "in vivo"}, "[10]": {"target": "T1, 5-hydroxytryptamine receptor 3A (Homo sapiens) (UniProt P46098)", "T1 sequence (whole entry)": "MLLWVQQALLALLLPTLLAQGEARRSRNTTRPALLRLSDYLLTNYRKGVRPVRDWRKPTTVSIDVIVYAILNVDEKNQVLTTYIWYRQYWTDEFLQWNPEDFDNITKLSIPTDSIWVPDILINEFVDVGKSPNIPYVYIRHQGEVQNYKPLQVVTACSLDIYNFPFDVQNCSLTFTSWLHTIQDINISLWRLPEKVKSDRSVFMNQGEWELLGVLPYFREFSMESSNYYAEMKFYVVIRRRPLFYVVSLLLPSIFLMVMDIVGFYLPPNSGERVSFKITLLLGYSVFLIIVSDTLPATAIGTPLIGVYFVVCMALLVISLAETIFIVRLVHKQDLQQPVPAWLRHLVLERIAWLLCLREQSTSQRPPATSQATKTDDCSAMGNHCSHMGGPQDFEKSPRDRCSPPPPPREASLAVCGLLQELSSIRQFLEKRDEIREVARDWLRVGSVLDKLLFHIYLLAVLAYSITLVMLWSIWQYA", "assay": "Inhibition of 5HT3 receptor at 10 uM", "how_it_was_run": "as §1"}, "[11]": {"target": "Neuropeptide Y receptor type 4 (Homo sapiens, UniProt P50391)", "sequence (P50391 whole entry)": "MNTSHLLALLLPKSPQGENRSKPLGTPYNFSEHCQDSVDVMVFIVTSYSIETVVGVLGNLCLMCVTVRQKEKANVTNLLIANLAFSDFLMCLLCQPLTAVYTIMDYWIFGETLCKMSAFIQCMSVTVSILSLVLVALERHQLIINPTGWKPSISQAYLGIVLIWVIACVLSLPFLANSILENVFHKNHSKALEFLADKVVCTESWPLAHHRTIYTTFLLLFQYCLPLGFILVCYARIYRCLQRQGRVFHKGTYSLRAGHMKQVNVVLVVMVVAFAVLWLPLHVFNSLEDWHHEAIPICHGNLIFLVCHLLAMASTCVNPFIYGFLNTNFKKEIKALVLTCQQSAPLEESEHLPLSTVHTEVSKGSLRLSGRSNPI", "assay": "Binding affinity to human NPY Y4 receptor"}, "[12]": {"assay": "Inhibition of chloride channel at 10 uM", "how_it_was_run": "as §1"}, "[13]": {"assay": "Half life in iv dosed rat", "type": "ADME, organism-based", "conditions": "in vivo"}, "Rattus norvegicus [14]": {"test_system": "Rattus norvegicus", "assay": "Blockade of D-Trp[34]-NPY-induced food intake in po dosed rat", "type": "functional"}, "[15]": {"target": "5-hydroxytryptamine receptor 7 (Homo sapiens) (UniProt P34969)", "sequence (P34969 whole entry)": "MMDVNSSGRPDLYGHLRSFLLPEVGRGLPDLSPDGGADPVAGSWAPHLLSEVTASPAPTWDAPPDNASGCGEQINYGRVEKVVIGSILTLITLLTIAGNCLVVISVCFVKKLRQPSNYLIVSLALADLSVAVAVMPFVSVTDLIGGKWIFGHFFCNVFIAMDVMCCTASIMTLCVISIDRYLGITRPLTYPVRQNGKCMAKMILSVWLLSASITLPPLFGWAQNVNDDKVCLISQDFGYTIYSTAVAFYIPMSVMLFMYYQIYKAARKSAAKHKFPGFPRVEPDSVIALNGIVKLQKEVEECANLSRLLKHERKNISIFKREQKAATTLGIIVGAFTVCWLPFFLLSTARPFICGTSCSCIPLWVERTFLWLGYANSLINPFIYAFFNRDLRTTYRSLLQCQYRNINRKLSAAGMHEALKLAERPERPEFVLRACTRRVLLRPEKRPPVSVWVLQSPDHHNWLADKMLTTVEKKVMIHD", "assay": "Inhibition of 5HT7 receptor at 10 uM", "how_it_was_run": "as §1"}, "[16]": {"target": "T2, Neuropeptide Y receptor type 2 (Homo sapiens, UniProt P49146)", "T2 sequence (P49146 whole entry)": "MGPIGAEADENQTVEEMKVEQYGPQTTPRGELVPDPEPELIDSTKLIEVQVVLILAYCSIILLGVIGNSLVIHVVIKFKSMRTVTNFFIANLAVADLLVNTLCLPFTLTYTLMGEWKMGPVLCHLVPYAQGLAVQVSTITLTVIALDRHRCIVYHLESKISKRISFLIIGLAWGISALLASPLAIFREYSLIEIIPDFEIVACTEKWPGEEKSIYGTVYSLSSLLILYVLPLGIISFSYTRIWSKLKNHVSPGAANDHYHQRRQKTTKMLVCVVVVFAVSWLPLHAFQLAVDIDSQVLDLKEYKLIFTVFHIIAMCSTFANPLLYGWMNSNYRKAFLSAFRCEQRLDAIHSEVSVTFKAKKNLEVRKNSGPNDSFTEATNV", "assay": "Binding affinity to human NPY Y2 receptor"}, "[17]": {"assay": "Ratio of drug level in brain to plasma in po dosed rat", "type": "ADME, organism-based", "conditions": "read-out: BPR"}, "[18]": {"assay": "Inhibition of calcium channel at 10 uM", "how_it_was_run": "as §1"}, "[19]": {"target": "T3, Neuropeptide Y receptor type 1 (Homo sapiens, UniProt P25929)", "T3 sequence (P25929 whole entry)": "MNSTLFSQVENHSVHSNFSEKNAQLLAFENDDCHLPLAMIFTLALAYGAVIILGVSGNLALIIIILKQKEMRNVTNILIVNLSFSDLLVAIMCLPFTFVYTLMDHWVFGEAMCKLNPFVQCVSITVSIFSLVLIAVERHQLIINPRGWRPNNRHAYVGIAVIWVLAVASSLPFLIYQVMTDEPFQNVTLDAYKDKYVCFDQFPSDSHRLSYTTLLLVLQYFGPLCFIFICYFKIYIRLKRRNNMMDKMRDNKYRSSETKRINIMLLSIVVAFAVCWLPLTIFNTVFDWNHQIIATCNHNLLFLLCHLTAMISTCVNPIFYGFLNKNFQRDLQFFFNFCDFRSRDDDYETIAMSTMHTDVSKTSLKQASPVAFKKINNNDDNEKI", "assay": "Binding affinity to human NPY Y1 receptor"}, "Rattus norvegicus [20]": {"test_system": "Rattus norvegicus", "assay": "Reduction in body weight gain in po dosed Sprague-Dawley DIO rat after 28 days relative to control", "type": "functional, organism-based", "how_it_was_run": "as §2"}, "[21]": {"target": "Sodium-dependent dopamine transporter (Homo sapiens) (UniProt Q01959)", "sequence (Q01959 whole entry)": "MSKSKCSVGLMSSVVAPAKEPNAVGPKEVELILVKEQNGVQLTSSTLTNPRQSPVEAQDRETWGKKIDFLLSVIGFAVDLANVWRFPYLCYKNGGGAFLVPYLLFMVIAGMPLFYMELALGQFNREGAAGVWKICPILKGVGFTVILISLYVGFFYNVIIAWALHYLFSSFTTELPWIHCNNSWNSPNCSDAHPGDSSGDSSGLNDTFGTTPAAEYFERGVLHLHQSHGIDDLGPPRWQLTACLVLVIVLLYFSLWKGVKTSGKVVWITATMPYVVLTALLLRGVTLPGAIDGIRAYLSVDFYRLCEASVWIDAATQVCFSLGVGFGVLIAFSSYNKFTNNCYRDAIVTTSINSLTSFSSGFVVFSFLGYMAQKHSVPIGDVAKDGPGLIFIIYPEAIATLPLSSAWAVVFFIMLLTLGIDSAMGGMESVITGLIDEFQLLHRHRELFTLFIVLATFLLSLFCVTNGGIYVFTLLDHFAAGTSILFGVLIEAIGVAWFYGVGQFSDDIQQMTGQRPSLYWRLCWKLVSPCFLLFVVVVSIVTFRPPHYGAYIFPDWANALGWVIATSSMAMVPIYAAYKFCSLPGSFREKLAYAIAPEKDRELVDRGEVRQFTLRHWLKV", "assay": "Inhibition of dopamine transporter at 10 uM", "how_it_was_run": "as §1"}, "[22]": {"target": "T4, Neuropeptide Y receptor type 5 (Rattus norvegicus) (UniProt Q63634)", "T4 sequence (whole entry)": "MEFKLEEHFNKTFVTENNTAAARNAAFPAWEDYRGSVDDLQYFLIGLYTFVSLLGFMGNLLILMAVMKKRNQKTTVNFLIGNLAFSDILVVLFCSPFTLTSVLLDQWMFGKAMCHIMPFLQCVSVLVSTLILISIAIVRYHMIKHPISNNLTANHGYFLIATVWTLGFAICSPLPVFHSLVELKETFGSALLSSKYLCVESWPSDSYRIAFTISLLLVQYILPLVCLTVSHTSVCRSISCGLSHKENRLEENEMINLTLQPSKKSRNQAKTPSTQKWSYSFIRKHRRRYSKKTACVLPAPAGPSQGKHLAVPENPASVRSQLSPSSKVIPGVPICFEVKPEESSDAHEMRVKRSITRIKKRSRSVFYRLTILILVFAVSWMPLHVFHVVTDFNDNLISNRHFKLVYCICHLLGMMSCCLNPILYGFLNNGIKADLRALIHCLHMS", "assay": "Antagonist activity at rat NPY Y5 receptor expressed in HEK293 cells assessed as inhibition of forskolin-stimulated cAMP production", "type": "functional, cell-based", "how_it_was_run": "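HEK293 cells expressing rat NPY Y5 receptor. Functional antagonism measured as the ability to overcome NPY inhibition of forskolin-stimulated cAMP production; reported as Kb.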"}, "[23]": {"assay": "Inhibition of sodium channel at 10 uM", "how_it_was_run": "as §1"}, "Rattus norvegicus [24]": {"test_system": "Rattus norvegicus", "assay": "Reduction in food intake in Sprague-Dawley DIO rat at 10 mg/kg/day, po after 28 days relative to control", "type": "functional, organism-based", "how_it_was_run": "as §2"}, "GABA transporter": {"test_system": "GABA transporter", "assay": "Inhibition of GABA transporter at 10 uM"}}, "note": "pKi: −log10 of the molar value. Activity calls are given as the source filed them. The calls are words filed in the database; no cut-off is given here.", "data": [{"smiles": "CC(=O)N1CCC(N(C)C(=O)N[C@H]2CC[C@H](c3cc(F)cc(F)c3)CC2)CC1", "values": [{"measurement": "inhibition", "setting": "[1]", "value": "< 25", "unit": "%"}, {"measurement": "inhibition", "setting": "[2]", "value": "< 10", "unit": "%"}, {"measurement": "Activity", "setting": "Rattus norvegicus [3]", "value": "Active"}, {"measurement": "inhibition", "setting": "[4]", "value": "< 10", "unit": "%"}, {"measurement": "half-life", "setting": "[5]", "value": 1440, "unit": "min"}, {"measurement": "Activity", "setting": "Rattus norvegicus [6]", "value": "inactive"}, {"measurement": "inhibition", "setting": "[7]", "value": "< 10", "unit": "%"}, {"measurement": "concentration at 672 h", "setting": "[8]", "value": 13, "unit": "µM"}, {"measurement": "bioavailability", "setting": "[9]", "value": 100, "unit": "%"}, {"measurement": "inhibition", "setting": "[10]", "value": "< 10", "unit": "%"}, {"measurement": "pKi", "setting": "[11]", "value": "< 5.00"}, {"measurement": "inhibition", "setting": "[12]", "value": "< 25", "unit": "%"}, {"measurement": "half-life", "setting": "[13]", "value": 84, "unit": "min"}, {"measurement": "ED50", "setting": "Rattus norvegicus [14]", "value": 2.3, "unit": "mg/kg"}, {"measurement": "inhibition", "setting": "[15]", "value": "< 10", "unit": "%"}, {"measurement": "pKi", "setting": "[16]", "value": "< 5.00"}, {"measurement": "Kp", "setting": "[17]", "value": 0.3}, {"measurement": "inhibition", "setting": "[18]", "value": "< 25", "unit": "%"}, {"measurement": "pKi", "setting": "[19]", "value": "< 5.00"}, {"measurement": "Activity", "setting": "Rattus norvegicus [20]", "value": "Dose-dependent effect"}, {"measurement": "inhibition", "setting": "[21]", "value": "< 10", "unit": "%"}, {"measurement": "Kb", "setting": "[22]", "value": 2.7, "unit": "nM"}, {"measurement": "inhibition", "setting": "[23]", "value": "< 25", "unit": "%"}, {"measurement": "Activity", "setting": "Rattus norvegicus [24]", "value": "Dose-dependent effect"}, {"measurement": "inhibition", "setting": "GABA transporter", "value": "< 10", "unit": "%"}]}]}
